Most compounds without a hit are left out; they make up all but 2% or so of the library.
PAD4 inh – human PAD4 inhibitors, primary screen, biochemical, fluorescence polarization, 1536-well format; Protein-arginine deiminase type-4 (Homo sapiens), Q9UM07; actives 0.41% (n = 330,000); inhibition, % at 6.36 µM; recombinant PAD4, RCA probe fluorescence polarization;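 active means percent inhibition above a cutoff equal to the mean of all tested compounds plus 3 SD, cut at about 15% in these data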
Target sequence (Q9UM07 whole entry, looked up): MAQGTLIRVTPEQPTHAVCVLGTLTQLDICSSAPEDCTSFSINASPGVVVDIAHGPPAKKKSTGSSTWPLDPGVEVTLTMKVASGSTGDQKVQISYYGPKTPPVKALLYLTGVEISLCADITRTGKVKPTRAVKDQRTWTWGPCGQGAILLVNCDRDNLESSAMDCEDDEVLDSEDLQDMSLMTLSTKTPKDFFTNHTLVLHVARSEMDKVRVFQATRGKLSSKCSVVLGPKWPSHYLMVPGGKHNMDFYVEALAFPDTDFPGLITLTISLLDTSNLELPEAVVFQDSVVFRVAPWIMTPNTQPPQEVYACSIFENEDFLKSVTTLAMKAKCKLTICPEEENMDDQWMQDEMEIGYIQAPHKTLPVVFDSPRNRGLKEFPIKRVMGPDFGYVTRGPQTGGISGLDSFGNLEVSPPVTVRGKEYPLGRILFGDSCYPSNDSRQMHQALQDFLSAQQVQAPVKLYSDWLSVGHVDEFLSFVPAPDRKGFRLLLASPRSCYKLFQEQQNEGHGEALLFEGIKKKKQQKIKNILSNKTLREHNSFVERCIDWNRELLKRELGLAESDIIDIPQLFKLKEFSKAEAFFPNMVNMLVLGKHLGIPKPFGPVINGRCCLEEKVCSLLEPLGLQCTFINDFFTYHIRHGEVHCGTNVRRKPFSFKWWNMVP
UCH37 DUB inh – inhibitors of human UCH37 deubiquitinase, primary screen, biochemical, Ub-AMC cleavage, fluorescence. actives 0.33% (n = 330,000). inhibition, % (concentration not given with the values). AID 588478, 2011. purified proteasome/UCH37;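 active means mean inhibition over replicate wells above about 20%, limit read from the data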
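Material: Human UCH37 enzyme supplied as purified proteasome complex | Schedule: 30 min preincubation with enzyme, 25 min cleavage at room temperature | Detection: AMC fluorescence 355/460 nm | Measure: % inhibition of Ub-AMC cleavage fluorescence | Controls: Wells without proteasome as full block, compound-free enzyme plus substrate as uninhibited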
PP5 primary – PP5 phosphatase inhibitors, primary screen, biochemical, fluorescence. purified PP5c, OMFP substrate fluorescence. AID 1987, 2009. inhibition, % at 6.7 µM. actives 0.18% (n = 320,000);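 active means inhibition above the campaign's mean inhibition across all tested compounds plus 3 SD, cut at about 9.5% in these data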
Fh CTSL1 inh – Fasciola hepatica cathepsin L1 inhibitors, primary screen, counter-screen for PFM18AAP inhibitor project, biochemical, QFRET, fluorogenic peptide substrate | inhibition, % at 5.96 µM | actives 0.49% (n = 300,000) | recombinant F. hepatica cathepsin L1, Z-Leu-Arg-MCA fluorescence;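 active means inhibition above the mean of all tested compounds plus 3 SD, set per screening campaign, cut at about 17% in these data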
GSTO1 inh – inhibitors of recombinant GSTO1, primary screen, counter-screen for RBBP9 inhibitor project, biochemical, fluorescence polarization; activity-based probe fluorescence polarization; inhibition, % at 5.96 µM; Glutathione S-transferase omega-1 (Homo sapiens), P78417; actives 1.1% (n = 300,000);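 active means inhibition above the campaign mean inhibition plus 3 SD, cut at about 35% in these data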
Apaf-1 inh – inhibitors of human Apaf-1 apoptosome, primary screen, biochemical, DEVD-Rh110 fluorescence, uHTS; reconstituted apoptosome caspase-3 activity; Apoptotic protease-activating factor 1 (Homo sapiens), O14727; inhibition, % at 20 µM; actives 0.71% (n = 330,000); active means inhibition of at least 40% at 20 µM
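Material: reconstituted apoptosome with Apaf-1, cytochrome c, caspase-9, procaspase-3, dATP; medium: pH 7.5 Hepes buffer with CHAPS, BSA, DTT; also added: cytochrome c and DEVD-Rh110 substrate; timing: 30 min plus 50 min, RT; signal: Rh110 fluorescence intensity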
Numbers stand for hits.

CC(=O)C1C2c3ccccc3OC1(C)N=c1sc(=Cc3cn(C)nc3C)c(=O)n12 (configuration not stated) was read as UCH37 DUB inh inactive.
Screening CCC(C)N1C(=O)/C(=C/c2ccc3c(c2)CCN3CCCCl)C(=O)NC1=S (configuration not stated) returned PAD4 inh inactive, UCH37 DUB inh inactive, PP5 primary inactive, Fh CTSL1 inh inactive and GSTO1 inh 37.
`CC(C)C(=O)Nc1ccc(N2CCN(C)CC2)c(F)c1` gave PAD4 inh inactive, UCH37 DUB inh inactive, PP5 primary inactive, Fh CTSL1 inh inactive, GSTO1 inh inactive and Apaf-1 inh inactive.
For CN(C)[C@@H]1C(=O)C(C(N)=O)=C(O)[C@@]2(O)C(=O)C3=C(O)c4c(O)cccc4[C@@](C)(O)[C@H]3C[C@@H]12 the results were PAD4 inh inactive, PP5 primary inactive, Fh CTSL1 inh inactive, GSTO1 inh 66 and Apaf-1 inh inactive.
Cc1cc(N(CCCl)CCCl)ccc1C=NN=C(N)c1cnccn1 was read as UCH37 DUB inh inactive.
CC1=C2CCC3C(CCC4=CC(=O)CCC43C)C2CC1 (configuration not stated) was read as UCH37 DUB inh 20.
Cc1ccccc1N1C(=O)NC(=O)/C(=C/c2ccc(N3CCOCC3)o2)C1=O was read as PAD4 inh inactive, UCH37 DUB inh 21, PP5 primary inactive, Fh CTSL1 inh inactive, GSTO1 inh inactive and Apaf-1 inh inactive.
Screening COc1ccc(OCC(=O)N2CCN(C/C=C/c3ccccc3)CC2)cc1 returned PAD4 inh inactive, UCH37 DUB inh inactive, PP5 primary inactive, Fh CTSL1 inh 17, GSTO1 inh inactive and Apaf-1 inh inactive.
`CNC(=O)Oc1ccc2c(c1)C(=O)c1ccccc1CO2` gave PAD4 inh inactive, UCH37 DUB inh inactive, PP5 primary inactive, Fh CTSL1 inh 21, GSTO1 inh inactive and Apaf-1 inh inactive.
CCCC12CN3CCN(CC(C3)C1=NNC(=O)c1ccncc1)C2 was read as UCH37 DUB inh inactive.
`CCCCn1c(NC(=O)c2ccc(Br)o2)c(C(=O)OCC)c2nc3ccccc3nc21` gave PAD4 inh 72, PP5 primary 13, Fh CTSL1 inh inactive, GSTO1 inh 90 and Apaf-1 inh 79.
For O=C1NC(=O)N(c2ccccc2)C(=O)/C1=C\c1ccc([N+](=O)[O-])s1 the results were PAD4 inh inactive, UCH37 DUB inh inactive, PP5 primary inactive, Fh CTSL1 inh inactive, GSTO1 inh inactive and Apaf-1 inh inactive.
Cc1ccc2c(c1Cl)NC(C(=O)O)C1CC(Sc3ccccc3[N+](=O)[O-])C(Cl)C21 (configuration not stated) was read as PAD4 inh inactive, UCH37 DUB inh inactive, PP5 primary inactive, Fh CTSL1 inh inactive, GSTO1 inh 36 and Apaf-1 inh inactive.
For CCn1cc(C=c2sc3n(c2=O)C2c4ccccc4OC(C)(N=3)C2C(=O)OC)c(C)n1 (configuration not stated) the results were UCH37 DUB inh inactive.
For COc1ccc(N2C(=O)/C(=C/c3ccc(C)o3)C(=O)NC2=S)c(OC)c1 the results were PAD4 inh inactive, UCH37 DUB inh inactive, PP5 primary inactive, Fh CTSL1 inh inactive, GSTO1 inh inactive and Apaf-1 inh inactive.
C(=NNC1=NCCCCC1)c1c[nH]c2ccccc12 was read as UCH37 DUB inh inactive.
For COc1cc(OC)c(C=O)c(OC(=O)N(C)C)c1 the results were PAD4 inh inactive, UCH37 DUB inh inactive, PP5 primary inactive, Fh CTSL1 inh 28, GSTO1 inh inactive and Apaf-1 inh inactive.
Screening COc1ccc(N=Nc2c(O)[nH]c(=S)[nH]c2=O)cc1 returned PAD4 inh inactive, UCH37 DUB inh 21, PP5 primary inactive, Fh CTSL1 inh inactive, GSTO1 inh inactive and Apaf-1 inh inactive.
Screening CC(C)C12CN3CCN(CC(C3)C1=NO)C2 returned UCH37 DUB inh inactive.
`CN[C@H]1C[C@H]2O[C@@](C)([C@H]1OC)n1c3ccccc3c3c4c(c5c6ccccc6n2c5c31)C(=O)NC4` gave PAD4 inh inactive, PP5 primary inactive, Fh CTSL1 inh inactive, GSTO1 inh inactive and Apaf-1 inh 51.
For CN1CCc2nc(N)c(C#N)c(-c3ccccc3)c2C1 the results were PAD4 inh inactive, UCH37 DUB inh inactive, PP5 primary inactive, Fh CTSL1 inh inactive, GSTO1 inh 36 and Apaf-1 inh inactive.
`O=C(CCC(=O)N1CCOc2ccc(Cl)cc21)N1CCC2(CC1)OCCO2` gave PAD4 inh inactive, UCH37 DUB inh inactive, PP5 primary inactive, Fh CTSL1 inh inactive, GSTO1 inh inactive and Apaf-1 inh inactive.
`CC1CCCC(C)N1N=Cc1c[nH]c2ccc(Br)cc12` (configuration not stated) gave UCH37 DUB inh inactive.
CC(=O)c1ccccc1NC(=O)C1C2CCC(O2)C1C(=O)O (configuration not stated) was read as PAD4 inh inactive, PP5 primary 71, Fh CTSL1 inh inactive, GSTO1 inh inactive and Apaf-1 inh inactive.
COc1ccccc1NC(=O)CN(Cc1ccccc1)S(C)(=O)=O was read as PAD4 inh inactive, UCH37 DUB inh inactive, PP5 primary inactive, Fh CTSL1 inh inactive, GSTO1 inh inactive and Apaf-1 inh inactive.
COc1ccc2[nH]c3c(C)c4ccncc4c(C)c3c2c1 was read as PAD4 inh inactive, UCH37 DUB inh inactive, PP5 primary inactive, Fh CTSL1 inh inactive, GSTO1 inh inactive and Apaf-1 inh 76.
`CC12CC[C@H]3[C@@H](CCC4(O)C[C@H](O)CCC34C=NNC(=O)Cc3ccccc3)C1(O)CCC2C1=CC(=O)OC1` (some centres not stated) gave UCH37 DUB inh inactive.
CN1C(=O)NC(=O)/C(=C/c2ccc([N+](=O)[O-])o2)C1=O was read as PAD4 inh inactive, UCH37 DUB inh 22, PP5 primary inactive, Fh CTSL1 inh inactive, GSTO1 inh inactive and Apaf-1 inh inactive.
For CN(C)C(=O)CSc1nnc([C@@H](N)Cc2ccccc2)o1 the results were PAD4 inh inactive, UCH37 DUB inh inactive, PP5 primary inactive, Fh CTSL1 inh 33, GSTO1 inh inactive and Apaf-1 inh inactive.
Screening Cc1ccccc1C(=O)NN=Cc1ccc(Sc2ccccn2)o1 returned UCH37 DUB inh inactive.
`O=C(O)C1C2CCC(O2)C1C(=O)Nc1ccc(F)c(F)c1` (configuration not stated) gave PAD4 inh inactive, UCH37 DUB inh inactive, PP5 primary 74, Fh CTSL1 inh inactive, GSTO1 inh inactive and Apaf-1 inh inactive.

Screening data: PubChem BioAssay, several laboratories
